Source: ChEMBL document CHEMBL5724801, “EUbOPEN Chemogenomics Library - Multiplex” (2024)
Where “and” joins values, the source holds several entries; their conditions need not be identical. Equal entries are not always repeated.

Tested on: HEK-293T
Experiment: Multiplex assay against HEK293T
Format: toxicity, cell-based
Details: human
Procedure, shortened: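 Tubulin, mitochondrial-mass and membrane-permeability phenotypes are per cents of healthy-nucleus cells. Cells were gated by CellPathfinder machine learning into Hoechst high-intensity objects or normal cells, normal cells into healthy, pyknosed or fragmented nuclei, and pyknosed cells into mitotic or apoptotic. Before that, live cells stained at seeding with Hoechst33342, BioTracker Green Microtubule Cytoskeleton Dye, MitoTracker Red and Annexin V Alexa Fluor 680 were imaged on a CQ1 microscope at 37°C and 5% CO2 after compound addition.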

[1] = 12 h, 1 µM, compound concentration 1 uM
[2] = 12 h, 10 µM, compound concentration 10 uM
[3] = 24 h, 1 µM, compound concentration 1 uM
[4] = 24 h, 10 µM, compound concentration 10 uM
[5] = 48 h, 1 µM, compound concentration 1 uM
[6] = 48 h, 10 µM, compound concentration 10 uM

CC(C)(C)c1ccc(S(=O)(=O)Nc2ccc(Cl)cc2C(=O)c2cc[n+]([O-])cc2)cc1 [VERCIRNON]
Population Apoptotic (%) [1]: 32% and 52% | Population Fragmented Nuclei (%) [1]: 10% and 5% | Population Healthy Nuclei (%) [1]: 77% and 84% | Population Hoechst High Intensity Objects (%) [1]: 7% | Population Membrane Permeable-Phenotype (%) [1]: 0% | Population Mitochondria Different-Phenotype (%) [1]: 33% and 51% | Population Mitotic Cells (%) [1]: 68% and 47% | Population Normal (%) [1]: 92% | Population Pyknosed Nuclei (%) [1]: 12% and 10% | Population Tubulin-Different-Phenotype (%) [1]: 21% and 22% | Total Cell Count [1]: 428 and 424 | Population Apoptotic (%) [2]: 30% and 39% | Population Fragmented Nuclei (%) [2]: 6% and 4% | Population Healthy Nuclei (%) [2]: 83% and 82% | Population Hoechst High Intensity Objects (%) [2]: 6% and 5% | Population Membrane Permeable-Phenotype (%) [2]: 0% and 1% | Population Mitochondria Different-Phenotype (%) [2]: 35% and 51% | Population Mitotic Cells (%) [2]: 69% and 60% | Population Normal (%) [2]: 93% and 94% | Population Pyknosed Nuclei (%) [2]: 10% and 13% | Population Tubulin-Different-Phenotype (%) [2]: 37% and 27% | Total Cell Count [2]: 451 and 344 | Population Apoptotic (%) [3]: 41% and 28% | Population Fragmented Nuclei (%) [3]: 8% | Population Healthy Nuclei (%) [3]: 81% | Population Hoechst High Intensity Objects (%) [3]: 6% and 5% | Population Membrane Permeable-Phenotype (%) [3]: 0% | Population Mitochondria Different-Phenotype (%) [3]: 21% and 32% | Population Mitotic Cells (%) [3]: 58% and 71% | Population Normal (%) [3]: 93% and 94% | Population Pyknosed Nuclei (%) [3]: 9% | Population Tubulin-Different-Phenotype (%) [3]: 15% and 16% | Total Cell Count [3]: 522 and 521 | Population Apoptotic (%) [4]: 22% and 28% | Population Fragmented Nuclei (%) [4]: 10% and 7% | Population Healthy Nuclei (%) [4]: 77% and 82% | Population Hoechst High Intensity Objects (%) [4]: 3% and 5% | Population Membrane Permeable-Phenotype (%) [4]: 1% and 0% | Population Mitochondria Different-Phenotype (%) [4]: 15% and 31% | Population Mitotic Cells (%) [4]: 77% and 71% | Population Normal (%) [4]: 96% and 94% | Population Pyknosed Nuclei (%) [4]: 12% and 9% | Population Tubulin-Different-Phenotype (%) [4]: 20% and 23% | Total Cell Count [4]: 594 and 437 | Population Apoptotic (%) [5]: 28% and 32% | Population Fragmented Nuclei (%) [5]: 16% and 14% | Population Healthy Nuclei (%) [5]: 76% and 81% | Population Hoechst High Intensity Objects (%) [5]: 2% | Population Membrane Permeable-Phenotype (%) [5]: 0% and 2% | Population Mitochondria Different-Phenotype (%) [5]: 16% and 14% | Population Mitotic Cells (%) [5]: 71% and 67% | Population Normal (%) [5]: 97% | Population Pyknosed Nuclei (%) [5]: 7% and 4% | Population Tubulin-Different-Phenotype (%) [5]: 13% and 12% | Total Cell Count [5]: 834 and 877 | Population Apoptotic (%) [6]: 21% and 25% | Population Fragmented Nuclei (%) [6]: 13% and 12% | Population Healthy Nuclei (%) [6]: 81% and 80% | Population Hoechst High Intensity Objects (%) [6]: 3% and 2% | Population Membrane Permeable-Phenotype (%) [6]: 2% and 1% | Population Mitochondria Different-Phenotype (%) [6]: 12% and 18% | Population Mitotic Cells (%) [6]: 78% and 75% | Population Normal (%) [6]: 96% and 97% | Population Pyknosed Nuclei (%) [6]: 5% and 7% | Population Tubulin-Different-Phenotype (%) [6]: 14% and 15% | Total Cell Count [6]: 929 and 586

O=C(NCCNCC(O)COc1ccc(O)cc1)N1CCOCC1.O=C(NCCNCC(O)COc1ccc(O)cc1)N1CCOCC1.O=C(O)/C=C/C(=O)O (configuration not stated) [XAMOTEROL FUMARATE]
Population Apoptotic (%) [1]: 39% and 60% | Population Fragmented Nuclei (%) [1]: 5% | Population Healthy Nuclei (%) [1]: 79% and 76% | Population Hoechst High Intensity Objects (%) [1]: 4% and 14% | Population Membrane Permeable-Phenotype (%) [1]: 0% | Population Mitochondria Different-Phenotype (%) [1]: 39% and 57% | Population Mitotic Cells (%) [1]: 60% and 39% | Population Normal (%) [1]: 95% and 85% | Population Pyknosed Nuclei (%) [1]: 14% and 17% | Population Tubulin-Different-Phenotype (%) [1]: 26% and 21% | Total Cell Count [1]: 339 and 271 | Population Apoptotic (%) [2]: 35% and 29% | Population Fragmented Nuclei (%) [2]: 7% and 4% | Population Healthy Nuclei (%) [2]: 83% and 86% | Population Hoechst High Intensity Objects (%) [2]: 6% and 5% | Population Membrane Permeable-Phenotype (%) [2]: 0% | Population Mitochondria Different-Phenotype (%) [2]: 39% and 62% | Population Mitotic Cells (%) [2]: 65% and 70% | Population Normal (%) [2]: 93% and 94% | Population Pyknosed Nuclei (%) [2]: 8% and 9% | Population Tubulin-Different-Phenotype (%) [2]: 19% and 23% | Total Cell Count [2]: 499 and 406 | Population Apoptotic (%) [3]: 26% and 45% | Population Fragmented Nuclei (%) [3]: 8% and 9% | Population Healthy Nuclei (%) [3]: 78% and 80% | Population Hoechst High Intensity Objects (%) [3]: 6% and 13% | Population Membrane Permeable-Phenotype (%) [3]: 0% | Population Mitochondria Different-Phenotype (%) [3]: 18% and 38% | Population Mitotic Cells (%) [3]: 73% and 54% | Population Normal (%) [3]: 93% and 86% | Population Pyknosed Nuclei (%) [3]: 12% and 10% | Population Tubulin-Different-Phenotype (%) [3]: 17% and 15% | Total Cell Count [3]: 475 and 366 | Population Apoptotic (%) [4]: 21% and 33% | Population Fragmented Nuclei (%) [4]: 9% and 7% | Population Healthy Nuclei (%) [4]: 79% and 85% | Population Hoechst High Intensity Objects (%) [4]: 5% and 4% | Population Membrane Permeable-Phenotype (%) [4]: 0% | Population Mitochondria Different-Phenotype (%) [4]: 25% and 42% | Population Mitotic Cells (%) [4]: 78% and 66% | Population Normal (%) [4]: 94% and 95% | Population Pyknosed Nuclei (%) [4]: 11% and 7% | Population Tubulin-Different-Phenotype (%) [4]: 12% and 17% | Total Cell Count [4]: 632 and 542 | Population Apoptotic (%) [5]: 21% and 41% | Population Fragmented Nuclei (%) [5]: 14% and 11% | Population Healthy Nuclei (%) [5]: 77% and 81% | Population Hoechst High Intensity Objects (%) [5]: 2% and 4% | Population Membrane Permeable-Phenotype (%) [5]: 2% and 0% | Population Mitochondria Different-Phenotype (%) [5]: 11% and 18% | Population Mitotic Cells (%) [5]: 78% and 58% | Population Normal (%) [5]: 97% and 95% | Population Pyknosed Nuclei (%) [5]: 7% and 6% | Population Tubulin-Different-Phenotype (%) [5]: 9% and 10% | Total Cell Count [5]: 918 and 526 | Population Apoptotic (%) [6]: 17% and 25% | Population Fragmented Nuclei (%) [6]: 15% and 16% | Population Healthy Nuclei (%) [6]: 79% and 77% | Population Hoechst High Intensity Objects (%) [6]: 0% and 2% | Population Membrane Permeable-Phenotype (%) [6]: 1% and 0% | Population Mitochondria Different-Phenotype (%) [6]: 13% and 16% | Population Mitotic Cells (%) [6]: 82% and 74% | Population Normal (%) [6]: 99% and 97% | Population Pyknosed Nuclei (%) [6]: 5% | Population Tubulin-Different-Phenotype (%) [6]: 6% and 10% | Total Cell Count [6]: 1116 and 827
